Measurements from different studies.
Each line is one published result; the experiments were not run side by side.
Target: Casein kinase I isoform gamma-3 (CSNK1G3, Homo sapiens, UniProt Q9Y6M4)

SMILES	read-out	method	tested at	remaining binding
O=C(NCC1CCOCC1)c1n[nH]cc1NC(=O)c1c(F)cccc1F	binding	competition with immobilised ligand	1 µM	78%
CNCc1ccccc1-c1csc([C@H](C)Nc2nc(C)nc3cc(OC)c(OC)cc23)c1	cell-free assay	competition with immobilised ligand	1 µM	93%
CC1CCCN1c1nccc(-c2cnn3ncccc23)n1 (centres unmarked)	binding	–	1 µM	100%
COc1ncc2cc3ccccc3nc2c1C#N	cell-free assay	competition with immobilised ligand	5 µM	96%
Cc1nc(N2CC[C@@H](O)C2)ncc1-c1cc(C(F)(F)F)cc2[nH]ncc12	cell-free assay	competition with immobilised ligand	1 µM	74%
C[C@H]1CCN(c2nccc(-c3cnn4ncccc34)n2)C1	binding	–	1 µM	91%
Cc1c(C(=O)O)cc(-c2ccc(C3CCNCC3)cc2)c2ccc(-c3ccc(C(F)(F)F)cc3)cc12	cell-free assay	competition with immobilised ligand	1 µM	100%
FC(F)(F)Oc1cccc(-c2cnc3ccc(-c4ccncc4)nn23)c1	cell-free assay	competition with immobilised ligand	5 µM	84%
CC(=O)N1CCC(c2ccc(C(=O)NC3=NCCN3)cc2C(F)(F)F)CC1	cell-free assay	competition with immobilised ligand	1 µM	100%
CN(CCCC(F)(F)F)c1nccc(-c2cnn3ncccc23)n1	binding	–	1 µM	100%
O=C(c1ccc(Nc2ncc(Cl)c(-c3cc4ccccc4s3)n2)cc1)N1CCC(N2CCCC2)CC1	binding	competition with immobilised ligand	1 µM	100%
CS(=O)(=O)N1CCCC(NC(=O)[C@H](CCC2CCCCC2)NC(=O)c2ccc(CNc3ncnc4c3nnn4-c3ccccc3)cc2)C1 (some centres unmarked)	cell-free assay	competition with immobilised ligand	0.1 µM	100%
N[C@@H]1CCN(c2nccc(-c3cnn4ncccc34)n2)C1	binding	–	1 µM	100%
O=C(c1ccc(Nc2ncc(Cl)c(-c3ccc(Cl)s3)n2)cc1)N1CCC(N2CCCC2)CC1	binding	competition with immobilised ligand	1 µM	100%
COc1cnc(Nc2cccc(S(N)(=O)=O)c2)nc1N1CCN(c2ccccc2)CC1	binding	competition with immobilised ligand	1 µM	100%
CCN1CCN(Cc2ccc(C(=O)Nc3ccc(C)c(Oc4ccc5c(c4)CC(=O)N5)c3)cc2C(F)(F)F)CC1	binding	competition with immobilised ligand	1 µM	100%
c1cnn2ncc(-c3ccnc(N4CCC45COC5)n3)c2c1	binding	–	1 µM	100%
CSc1cccnc1N1CCN(Cc2nc3ccccc3[nH]2)CC1	cell-free assay	competition with immobilised ligand	1 µM	86%
COc1ccnn2ncc(-c3ccnc(N(C)C)n3)c12	binding	–	1 µM	97%
O=C(c1ccc(Nc2nccc(-c3cc4ccccc4s3)n2)cc1)N1CCC(N2CCCC2)CC1	binding	competition with immobilised ligand	1 µM	100%
